Compound activity from PubChem BioAssay.
Hits are enriched below; roughly 2.1% of the tested compounds scored in any of these assays.
STAT3 inh-1: IL-6 driven STAT3 reporter inhibitors, primary screen, U3A cells, luciferase, luminescence, MLSCN library; IL-6 STAT3-luciferase reporter; host cell line lacks STAT1; inhibition, % at 5.5 µM; 0.89% of 190,000 active;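 active means inhibition above the mean inhibition across all screened compounds plus 3 SD, cut at about 44% in these data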
STAT3 act: IL-6 driven STAT3 reporter potentiators, primary screen, U3A cells, luciferase, luminescence, MLSCN library | IL-6 STAT3-luciferase reporter; 100% = signal with IL-6 EC80 alone | activation (% of control), % at 5.6 µM | 0.91% of 190,000 active | AID 871, 2007;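 active means activation above the screen-wide mean of compound activation plus 3 SD, cut at about 130% in these data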
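Material: human STAT1-deficient U3A cells with stable STAT3-luciferase reporter / Probe or stimulus: IL-6 stimulus at 33 ng/mL final / Schedule: 1 h compound pre-exposure, 6 h IL-6 stimulation, 37 °C / Technique: luminescence / Read-out basis: percent of IL-6-only median luminescence / Control set: IL-6-only high control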
L929 necroptosis: inhibitors of zVAD-triggered necroptosis, primary screen, L929 cells | 0.38% of 220,000 active | viability rescue, % at 10 µM | L929 zVAD necroptosis rescue, ATP luminescence, 24 h; with zVAD 60 µM;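 active means activation, scaled between plate controls, above about 75%, limit read from the data; inactive means activation under that limit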
STAT1 inh: STAT1 signaling inhibitors, primary screen, cell-based, HTS, luciferase reporter. 0.35% of 200,000 active. NIH 3T3 STAT1-luciferase reporter, IFN-gamma, luminescence. inhibition, % at 5.5 µM;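 active means inhibition above a set limit, the mean inhibition across all tested compounds plus 3 SD, cut at about 34% in these data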
TNF death inh: inhibitors of TNF-alpha triggered necroptosis, primary screen, cell-based, Jurkat FADD-/-, single concentration; Jurkat FADD-/- TNF necroptosis rescue, ATP luminescence, 24 h; 0 = TNF only, 100 = no-TNF cells; activation (protection from cell death), % at 10 µM; 0.068% of 220,000 active; AID 463075, 2010;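 active means activation, meaning protection from cell death, of at least 50% relative to plate controls; inactive means activation below 50%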;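 further: necroptosis triggered by 40 ng/mL TNF-alpha added together with compound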
STAT3 inh-2: STAT3 reporter inhibitors, retest of hits, confirmation, U3A cells, luciferase, luminescence | shares compounds with STAT3 inh-1 | IL-6 STAT3 luciferase reporter; cell line lacks STAT1 | inhibition, % at 5.7 µM | 45% of 1,200 active | AID 1265, 2008;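 active means inhibition above the hit cutoff computed for the primary STAT3 screen, cut at about 44% in these data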
NFkB inh STAT3ct: NF-kB reporter inhibitors in human cells, confirmation, counter-screen for STAT3 inhibitor project, cell-based, HEK293T, luciferase, TNF-alpha stimulus. inhibition, % at 5.7 µM. TNF-alpha induced. shares compounds with STAT3 inh-1. 36% of 1,200 active;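 active means inhibition above the mean of solvent-only control wells plus 3 SD, cutoff set per campaign, cut at about 13% in these data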
STAT1 inh STAT3c: STAT1 reporter inhibitors, IFN-gamma induced, confirmation, counter-screen for STAT3 inhibitor project, cell-based, NIH 3T3, luciferase luminescence. 27% of 1,200 active. inhibition, % at 5.7 µM. shares compounds with STAT3 inh-1. NIH 3T3 STAT1-luciferase reporter;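 active means inhibition above the mean plus 3 SD of solvent-only control wells, limit set per screening run, cut at about 16% in these data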
Each line names hits and unclear results; the compound was inactive in the other large screens (follow-up assays come after a bar, where shown).

O=C(Nc1cccs1)Nc1ccccc1Br	none
CC(=O)c1cn(CC(=O)Nc2ccc(C)cc2C)c2ccccc12	STAT3 inh-1 62 | STAT3 inh-2 61 | NFkB inh STAT3ct inactive | STAT1 inh STAT3c 22
CCCOc1ccc(CSc2nc3ccccc3[nH]2)cc1	STAT3 inh-1 59 | STAT3 inh-2 48 | NFkB inh STAT3ct inactive | STAT1 inh STAT3c inactive
COc1ccc(CCNC(=O)CN2CCN(c3ccccc3Cl)CC2)cc1	none
Cc1ccc(-n2nnnc2SCn2nnc3ccccc3c2=O)c(C)c1	STAT3 inh-1 53 | STAT3 inh-2 53 | NFkB inh STAT3ct inactive | STAT1 inh STAT3c inactive
FC(F)(F)c1cnc(-c2cnc3c(-c4ccc(Cl)cc4)cnn3c2)c(Cl)c1	none
O=c1cc(N2CCCCCC2)[nH]c(=O)n1-c1ccc(Cl)cc1	none (no result: STAT3 inh-1, STAT3 act)
Cc1cc(C=C2C(=O)c3ccccc3C2=O)c(C)n1-c1ccccc1	STAT3 inh-1 75 | STAT3 inh-2 inactive | NFkB inh STAT3ct inactive | STAT1 inh STAT3c inactive
CC(=O)c1cn(CC(=O)Nc2cccc(C)c2C)c2ccccc12	STAT3 inh-1 49 | STAT3 inh-2 44 | NFkB inh STAT3ct 15 | STAT1 inh STAT3c 23
Cc1ccc2cc(C#N)c(NCCNC(=O)C3CC3)nc2c1C	STAT3 inh-1 56 | STAT3 inh-2 inactive | NFkB inh STAT3ct inactive | STAT1 inh STAT3c inactive
CCN(CC)C(=O)CNc1ccc(C(F)(F)F)cc1[N+](=O)[O-]	none
O=C(c1cc(COc2c(F)cccc2F)on1)N1CCC(c2ccncc2)CC1	STAT3 inh-1 53 | STAT3 inh-2 59 | NFkB inh STAT3ct 18 | STAT1 inh STAT3c 20
O=C(C1CCC(CNc2nc(=S)[nH]c3ccccc23)CC1)N1CCN(c2ccccn2)CC1 (centres undefined)	STAT3 inh-1 50.4 | STAT3 inh-2 52.5 | NFkB inh STAT3ct inactive | STAT1 inh STAT3c 34.7
O=C(/C=C/c1cccc(F)c1)N1CCc2ccccc21	none
CC(=O)N1CCc2cc(S(=O)(=O)NC3CCCc4ccccc43)ccc21 (centres undefined)	STAT3 inh-1 47.6 | STAT3 inh-2 46.0 | NFkB inh STAT3ct inactive | STAT1 inh STAT3c inactive
Cc1csc(NC(=O)c2ccccc2C(=O)O)n1	none
O=C(c1ccccc1)c1cnc(-c2ccccc2)s1	STAT3 inh-1 52.1 | STAT3 inh-2 inactive | NFkB inh STAT3ct inactive | STAT1 inh STAT3c inactive
O=C(COC(=O)c1ccc(S(=O)(=O)N2CCCC2)cc1)Nc1ccc(F)cc1F	none
COc1ccccc1-c1nnc(SCC(=O)N2CCC(C)CC2)o1	none
COc1cccc(NC(=O)Nc2nccc(C)n2)c1	STAT3 inh-1 70.7 | STAT3 inh-2 inactive | NFkB inh STAT3ct inactive | STAT1 inh STAT3c inactive
COc1ccc(-c2nnc(SCC(=O)NCCc3ccc(S(N)(=O)=O)cc3)o2)cc1OC	none (no result: STAT3 inh-1, STAT3 act, STAT1 inh)
Cc1ccnc(NC(=O)/C=C/c2ccccc2Cl)c1	STAT3 inh-1 55 | STAT3 inh-2 inactive | NFkB inh STAT3ct inactive | STAT1 inh STAT3c inactive
O=C(CC(=O)N/N=C/c1ccc(O)cc1)N/N=C/c1ccc(O)cc1	none (no result: STAT3 inh-1, STAT3 act, STAT1 inh)
COC(=O)c1ccsc1NC(=O)C1=COCCO1	none
CNc1ccccc1C(C)(C)c1cc(-c2cccc(Br)c2)no1	none
Oc1cccc(-c2nc3ccccc3s2)c1	STAT3 inh-1 74 | STAT3 inh-2 inactive | NFkB inh STAT3ct 13 | STAT1 inh STAT3c inactive
O=C(Nc1ccc(Br)cc1)c1ccc(N2C(=O)C3CC=C(Cl)CC3C2=O)cc1 (centres undefined)	STAT3 inh-1 46.6 | STAT3 inh-2 inactive | NFkB inh STAT3ct inactive | STAT1 inh STAT3c inactive
CCOc1ccccc1C1C(C(N)=O)=C(C)Nc2nc(-c3ccc(OC)cc3)nn21 (centres undefined)	none
COC1(C)CC2C(CC1OC(=O)c1cc([N+](=O)[O-])cc([N+](=O)[O-])c1)C2(C)C (centres undefined)	none
COc1cc(/C=N/Nc2ccccc2[N+](=O)[O-])ccc1OC(=O)c1ccccc1F	none
CCOC(=O)CSc1nc(C)c2cccc(C)c2n1	none (no result: STAT3 inh-1, STAT3 act, STAT1 inh)
CCN(CC)CCNC(=O)Cn1nc(-c2ccc(C)cc2)ccc1=O	none
CNc1ccccc1C(C)(C)c1cc(-c2ccc(F)cc2)no1	STAT3 inh-1 45.9 | STAT3 inh-2 50.7 | NFkB inh STAT3ct inactive | STAT1 inh STAT3c inactive
CC(=O)Nc1ccc(S(=O)(=O)NCc2ccncc2)cc1	none
COC(=O)c1cccc(NC(=O)CSc2nc3cccnc3n2C)c1	STAT3 inh-1 57 | STAT3 inh-2 48 | NFkB inh STAT3ct inactive | STAT1 inh STAT3c inactive
Cc1ccc(C(=O)/C=C/Nc2ccccc2C(N)=O)cc1	STAT3 inh-1 76 | STAT3 inh-2 inactive | NFkB inh STAT3ct inactive | STAT1 inh STAT3c inactive
CCOc1ccc(S(=O)(=O)NCc2ccncc2)cc1	STAT3 inh-1 88 | STAT3 inh-2 82 | NFkB inh STAT3ct 34 | STAT1 inh STAT3c 24
Cc1nc2ccc(NS(=O)(=O)c3ccc4c(c3)OCCO4)cc2s1	STAT3 inh-1 71 | STAT3 inh-2 67 | NFkB inh STAT3ct 26 | STAT1 inh STAT3c 28
O=C(CC1Nc2ccccc2NC1=O)Nc1ccc2c(c1)OCO2 (centres undefined)	none
CCOc1cc(-c2cc(-c3ccc(N)cc3)nc(N)c2C#N)ccc1O	none
O=C(NCCc1ccccc1)C1CCC(CNc2nc(=S)[nH]c3ccccc23)CC1 (centres undefined)	none
CC(C)C(=O)NCCSc1c[nH]c2ccccc12	none
O=C(c1cc(-c2ccc(Cl)cc2Cl)on1)N1CCOCC1	STAT3 inh-1 50 | STAT3 inh-2 inactive | NFkB inh STAT3ct inactive | STAT1 inh STAT3c inactive
COc1cc(C2CC(=O)c3c([nH]c(C(=O)OCCOC(C)C)c3C)C2)cc(OC)c1OC (centres undefined)	STAT3 inh-1 59 | STAT3 inh-2 46 | NFkB inh STAT3ct inactive | STAT1 inh STAT3c 21
COC(=O)c1sccc1N/N=C/c1cccc(OC)c1O	STAT3 inh-1 60 | STAT3 inh-2 inactive | NFkB inh STAT3ct inactive | STAT1 inh STAT3c inactive
O=C1COc2ccc(-c3csc(NCCc4ccccc4)n3)cc2N1	none
